A number with no mark means an inactive call. Results filed as inconclusive are left out. Activity calls are given as the source filed them.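 The calls were made as follows, unless noted: active = viability at or below 27.92% in each of two runs, the all-compound median minus 4 SD; inconclusive = no clear call, values can overlap the other calls; inactive = the rest.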
What was measured:
[1] = S. cerevisiae growth inhibition in permissive medium (OD615), pilot counter-assay for S. cerevisiae lifespan shortening project, permissive growth control (AID 705;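 active = growth inhibition above 25% in both replicates, a cutoff set 3 SD above the mean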); conditions: OD615, 24 h, at 10 µM, stronger effect = higher value
Method in brief: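 assay system = Saccharomyces cerevisiae strain carrying genetically modified DeaD replicative-lifespan system | technique = absorbance (optical density) at 615 nm | buffer or medium = permissive raffinose/galactose medium | timing = cells pre-grown 4 h, then 24 h compound exposure, 30 °C humidified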

[2] = S. cerevisiae growth inhibition in restrictive medium, OD615, pilot screen, restrictive growth control, yeast lifespan reduction project (AID 706;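 active = growth inhibition above a set limit, 3 SD over mean compound inhibition, in both replicates, cut at about 43% in these data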;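 also: modified DeaD lifespan yeast strain shifted to restrictive glucose medium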); conditions: OD615, 48 h, at 10 µM, stronger effect = higher value
Method in brief: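 System: modified S. cerevisiae. Buffer or medium: CSMM-D glucose medium. Incubation: 4 h pre-growth plus 48 h compound exposure, 30 °C. Detection: absorbance (optical density) measured at 615 nm.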

[3] = doxorubicin toxicity protection in MRP-1 cells – H69AR cells, CellTiter-Glo, duplicate, MRP-1 activator project, pilot screen (AID 807;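 active = viability increase at or above a cutoff of the median across tested compounds plus 3 SD, cut at about 8.5% in these data, passing the limit was not always enough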;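 also: compound pretreatment 18-22 h then 72 h combined with doxorubicin; 0% = doxorubicin alone and 100% = vehicle without doxorubicin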); conditions: H69AR viability with doxorubicin, CellTiter-Glo luminescence; at 10 µM; stronger effect = higher value
[4] = viability of HCT116 without oncogenic beta-catenin – human colon tumor cells, pilot screen (AID 823;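 active = cell viability at or below a set limit in both duplicate runs, the limit being the all-compound median minus 4 SD, cut at about 23% in these data, passing the limit was not always enough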;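 also: 0% = wells killed by 20 µM Hyamine and 100% = untreated DMSO cell wells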); conditions: HCT116 beta-catenin knockout viability, CellTiter-Glo, 60 h; at 10 µM; stronger effect = lower value
[5] = viability of PTEN-null HCT116 cells – cell-based, HCT116 clonal line, CellTiter-Glo, pilot screen (AID 824); conditions: HCT116 PTEN-deleted viability, 60 h, at 10 µM, stronger effect = lower value;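 also: 0% = 20 µM Hyamine control and 100% = vehicle cell control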
[6] = RAM pathway blockade in budding yeast – dse1pr::URA3 reporter, 5-FOA selection, pilot screen (AID 869;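 active = inhibition over a set limit, the all-compound mean plus 3 SD, in both replicate runs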;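 also: 0% = DMSO wells with no growth and 100% = 10 µM 1-NA-PP1 with full growth; RAM network block rescues cells from 5-FOA so hits raise OD615 growth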); conditions: S. cerevisiae dse1pr::URA3 5-FOA growth, OD615, 2 d; at 10 µM; stronger effect = higher value; strain carries analog-sensitive mutant Cbk1 kinase
[7] = RAM signaling pathway blockade in yeast – S. cerevisiae, Pdr1DBD-CYC8 efflux-inhibited sensitized strain, primary screen (AID 1298;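 active = RAM network inhibition above 8.4% in each of two replicates, 3 SD over the compound average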;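 also: 0% = DMSO untreated cells without growth and 100% = 10 µM 1-NA-PP1 full growth; higher means more yeast growth rescued from 5-FOA killing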); conditions: S. cerevisiae cbk1-as DSE1-URA3 strain, 5-FOA growth OD615, 2 d; at 50 µM; stronger effect = higher value

Row | SMILES | growth inhibition [1] [%] | growth inhibition [2] | viability increase [3] [%] | viability [4] | viability [5] | inhibition [6] [%] | RAM network inhibition [7] [%]
1 | Cn1c2c(c(=O)n(C)c1=O)CN(Cc1ccco1)CN2 | -2 | 5.18% | -2.84 | 95.2% | 97.7% | -0.115 | -0.06
2 | CCN(CC)c1ccc(/C=N/n2c(C)cc(C)cc2=O)cc1 | 0.085 | 7.67% | -0.57 | 105% | 93% | 0.145 | 1.36
3 | CC(=O)c1cccc(NC(=O)c2cnn3ccccc23)c1 | -8.43 | -17.2% | -2.54 | 95.5% | 84.4% | 1.73 | 4.75
4 | CCc1ccc(NC(=O)CSc2nnc(Cn3c(=O)sc4ccccc43)n2C)cc1 | -4.66 | -25.2% | -1.98 | 104% | 97.6% | 2.96 | 8.29
5 | CC1CN(C(c2cccs2)c2sc3ncnn3c2O)CC(C)O1 (stereo not drawn) | -15 | -4.9% | 0.14 | 101% | 97.8% | 2.26 | 4.47
6 | C=CCSc1nnc2nc3c(nn12)c1cc(C)ccc1n3CC=C | 10.7 | 51.1% (active) | -3.51 | 88% | 82.6% | 1.21 | 3.23
7 | C(=C\c1ccccc1)/CSc1nnc(-c2cccnc2)o1 | 8.71 | 32.7% | 0.3 | 99.9% | 93.1% | 0.04 | 0.25
8 | Cc1ccc(OCC(O)CN2CCN(CC(O)COc3ccc(C)cc3Cl)CC2)c(Cl)c1 (stereo not drawn) | -5.18 | -17.4% | -4.02 | 77.7% | 81.8% | 2.03 | 2.76
9 | CC(C)NS(=O)(=O)c1ccc(NC(=O)c2cccnc2)cc1 | -12.7 | -17.3% | -0.51 | 112% | 97.1% | 1.95 | 1.31
10 | CCc1nnc(NC(=O)CSc2nccn2-c2cccc(C)c2)s1 | -8.43 | 11.6% | 0.02 | 109% | 98.1% | 0.64 | 5.11
11 | CCCCOC(=O)c1ccc(NS(=O)(=O)c2cc(-c3nnnn3CC)ccc2OC)cc1 | 3.03 | 2.27% | -2.06 | 91.5% | 98% | 0.93 | 4.7
12 | Cc1ccc2cc(CCNC(=O)C(C)(C)C)c(=O)[nH]c2c1 | -5.49 | -13.2% | 0.4 | 105% | 97.5% | 0.125 | 3.53
13 | O=C1CC(c2nc3ccccc3[nH]2)CN1c1ccccc1F (stereo not drawn) | 3.64 | -1.12% | -0.52 | 98.3% | 92.5% | 0.355 | 1.89
14 | Cc1ccnc(SCCn2c(N3CCCCC3)nc3c2c(=O)[nH]c(=O)n3C)n1 | -8.7 | -5.05% | 0.17 | 101% | 107% | 1.52 | 2.14
15 | COc1ccc(C2N(c3ccc(Cl)cc3)C(=O)C3CCCN32)cc1 (stereo not drawn) | 1.46 | 0.035% | 0.55 | 101% | 99.9% | 0.915 | 0.88
16 | c1ccc(-c2nnc(SCc3nc4ccccc4[nH]3)n2Cc2ccco2)nc1 | -0.44 | 10.8% | -1.33 | 90.3% | 91% | 0.04 | -0.6
17 | CCCC(=O)NCCCc1nc2ccccc2n1C | -3.69 | -0.54% | -1.21 | 97.1% | 105% | -0.03 | 2.78
18 | Cc1nn(-c2cccc(C(F)(F)F)c2)c(Cl)c1/C=N/n1cnnc1 | -2.49 | 17% | -6.44 | 87.7% | 85.7% | -0.18 | 1.77
19 | COc1cccc(C(=O)Nc2ccc3nc(N4CCOCC4)cc(C)c3c2)c1 | -7.63 | 0.38% | -6.58 | 95.7% | 85.9% | 0.845 | 2.45
20 | CS(=O)(=O)N1Cc2ccccc2CC1C(=O)Nc1ccccc1C(N)=O (stereo not drawn) | -2.29 | -1.52% | -1.04 | 108% | 97% | 3.26 | 7.36
21 | O=C(NCc1ccc2c(c1)OCO2)c1cnc2n(c1=O)CCS2 | -2.39 | 4.35% | -0.06 | 95.9% | 98% | 1.17 | 1.93
22 | CCOC(=O)c1c2n(c3c(NCc4ccccc4)ncnc13)CCCC2 | -11.4 | -10.9% | -7.91 | 83.6% | 78.7% | 1.23 | 2.51
23 | CN(CC1CCCO1)S(=O)(=O)c1ccc(C(=O)Nc2nc(-c3ccccn3)cs2)cc1 (stereo not drawn) | -14.2 | -14.7% | -5.46 | 18.5% (active) | 23.1% (active) | 2.57 | 2.63
24 | COc1ccc(C2c3c(oc4ccccc4c3=O)C(=O)N2c2ccccn2)cc1 (stereo not drawn) | -12.9 | -7.65% | -0.92 | 90.9% | 91% | 3.71 | 4.85

Reference: PubChem BioAssay
